Experimental data: ChEMBL document CHEMBL2029288, “Coumarin-trioxane hybrids: synthesis and evaluation as a new class of antimalarial scaffolds” (Bioorg Med Chem Lett, 2012)
Values after ≈ are worked out from the molar mass of the structure shown.

Legend:
[1] = system: Plasmodium falciparum; experiment: Antimalarial activity against chloroquine-sensitive Plasmodium falciparum 3D7 after 72 hrs by MSF assay; format: functional, organism-based; conditions: 3D7, 72 h
Method in brief: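 Parasites in 1% cell suspension at 0.8–1% initial parasitaemia, exposed to compounds in duplicate wells for 72 h at 37 °C under 5% CO2 in air. SYBR Green-I then added for 1 h at 37 °C; fluorescence read at excitation 485 ± 20 nm, emission 530 ± 20 nm. Signal expressed as percent of untreated controls; IC50 by logit regression. Chloroquine standard.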

[2] = system: Plasmodium yoelii nigeriensis; experiment: Antimalarial activity against multi drug-resistant Plasmodium yoelii nigeriensis infected in Swiss mouse assessed as suppression in parasitemia at 96 mg/kg, po on day 4; format: functional
Method in brief: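 Peters's 4-day suppressive test in Swiss mice infected with P. yoelii nigeriensis. Compound given orally at 96 mg/kg/day for 4 days; parasitaemia suppression scored on day 4.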

Row | Structure (SMILES) | IC50 [1] | Activity [2]
1 | C=C(c1ccc(C)cc1)C1COC(c2cc(C)c3oc(=O)c(C(=O)OC)cc3c2)OO1 (centres undefined) | 0.361 µg/mL (≈ 0.853 µM) | –
2 | C=C(c1ccc(C)cc1)C1COC(c2cc(C)c3oc(=O)c(C(=O)OCC)cc3c2)OO1 (centres undefined) | 0.262 µg/mL (≈ 0.601 µM) | 41.14%
3 | C=C(c1ccc(C)cc1)C1COC(c2cc(C(C)CC)c3oc(=O)c(C(=O)OC)cc3c2)OO1 (centres undefined) | 0.132 µg/mL (≈ 0.284 µM) | –
4 | C=C(c1ccc(C)cc1)C1COC(c2cc(C(C)CC)c3oc(=O)c(C(=O)OCC)cc3c2)OO1 (centres undefined) | 0.0393 µg/mL (≈ 0.0821 µM) | –
5 | C=C(c1ccc(Br)cc1)C1COC(c2cc(C)c3oc(=O)c(C(=O)OC)cc3c2)OO1 (centres undefined) | 0.306 µg/mL (≈ 0.628 µM) | –
6 | C=C(c1ccc(Br)cc1)C1COC(c2cc(C)c3oc(=O)c(C(=O)OCC)cc3c2)OO1 (centres undefined) | 0.246 µg/mL (≈ 0.49 µM) | –
7 | C=C(c1ccc(Br)cc1)C1COC(c2cc(C(C)CC)c3oc(=O)c(C(=O)OC)cc3c2)OO1 (centres undefined) | 0.076 µg/mL (≈ 0.144 µM) | –
8 | C=C(c1ccc(Br)cc1)C1COC(c2cc(C(C)CC)c3oc(=O)c(C(=O)OCC)cc3c2)OO1 (centres undefined) | 0.11 µg/mL (≈ 0.203 µM) | –
9 | C=C(c1ccc(F)cc1)C1COC(c2cc(C)c3oc(=O)c(C(=O)OC)cc3c2)OO1 (centres undefined) | > 0.5 µg/mL | –
10 | C=C(c1ccc(F)cc1)C1COC(c2cc(C)c3oc(=O)c(C(=O)OCC)cc3c2)OO1 (centres undefined) | > 0.5 µg/mL | –
11 | C=C(c1ccc(F)cc1)C1COC(c2cc(C(C)CC)c3oc(=O)c(C(=O)OC)cc3c2)OO1 (centres undefined) | 0.203 µg/mL (≈ 0.433 µM) | –
12 | C=C(c1ccc(F)cc1)C1COC(c2cc(C(C)CC)c3oc(=O)c(C(=O)OCC)cc3c2)OO1 (centres undefined) | 0.117 µg/mL (≈ 0.242 µM) | –
13 | CO[C@H]1O[C@@H]2O[C@@]3(C)CC[C@H]4[C@H](C)CC[C@@H]([C@H]1C)[C@@]24OO3 [ARTEMETHER] | 0.0004 µg/mL (≈ 0.00134 µM) | –
